Assay results published in ChEMBL document CHEMBL1131598, “Synthesis and anticonvulsant activity of a new class of 2-[(arylalky)amino]alkanamide derivatives” (J Med Chem, 1998).

How the values were obtained:
Mus musculus [1] = assay: Anticonvulsant potency using the intravenous-BIC (bicuculline) test in mice; format: functional
Method in brief: (§1)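 Male Crl:CD-1(ICR)BR mice (22-24 g) were dosed orally at 5 mL/kg 60 min before bicuculline 0.6 mg/kg, a dose giving tonic extensor convulsions in at least 97% of vehicle-treated mice. Protection from tonic extension was scored for each mouse. ED50 (95% confidence interval) was obtained by probit analysis, with 10-20 animals per dose.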

Mus musculus [2] = species on record: Mus musculus; assay: Anticonvulsant potency using the maximal electroshock test in mice; format: functional
Method in brief: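 Male mice received intra-aural shocks through clip electrodes (0.7 s, 28 mA, 80 Hz pulse train, 0.4 ms pulses), a stimulus giving hindlimb tonic extension in at least 97% of controls. Compound was given orally 60 min or ip 30 min beforehand, at 5 mL/kg. Protection meant complete suppression of the hindlimb tonic extensor component. ED50 (95% confidence interval) was obtained by probit analysis, with 10-20 animals per dose.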

[3] = Toxicity using neurological impairment measured by rotarod test in mice; conditions: mouse, in vivo
Method in brief: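 Trained male Crl:CD-1(ICR)BR mice (22-24 g) were dosed orally at 5 mL/kg 60 min before testing on a 3-cm rod rotating at 10 rpm. Falls during a 2-min period were counted. TD50, the dose making 50% of animals fall, was calculated by probit analysis, with 10-20 animals per dose.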

Mus musculus [4] = assay: Compound was tested for anticonvulsant potency using the intravenous-BIC (bicuculline) test in mice; 8 out of 20 mice exhibited anticonvulsant activity; format: functional
Mus musculus [5] = assay: Compound was tested for anticonvulsant potency using the intravenous-BIC (bicuculline) test in mice; 5 out of 20 mice exhibited anticonvulsant activity; format: functional
Mus musculus [6] = assay: Compound was tested for anticonvulsant potency using the intravenous-BIC (bicuculline) test in mice; compound at 200 mg/kg induced impaired gait, loss of the righting reflex, and impaired breathing; format: functional; method in brief: as §1
Mus musculus [7] = assay: Compound was tested for anticonvulsant potency using the 3-MPA (3-mercaptopropionic acid) test in mice upon peroral administration; format: functional; conditions: po
Method in brief: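 Male Crl:CD-1(ICR)BR mice (22-24 g) were dosed orally at 5 mL/kg 60 min before 3-mercaptopropionic acid 60 mg/kg sc, a dose convulsing at least 97% of vehicle-treated mice. The end point was hindlimb tonic extension. ED50 (95% confidence interval) was obtained by probit analysis, with 10-20 animals per dose.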

Mus musculus [8] = assay: Compound was tested for anticonvulsant potency using the STRY (strychnine) test in mice upon peroral administration; format: functional; conditions: po
Mus musculus [9] = assay: Compound was tested for anticonvulsant potency using the intravenous-BIC (bicuculline) test in mice; 6 out of 20 mice exhibited anticonvulsant activity; format: functional
Mus musculus [10] = assay: Compound was tested for anticonvulsant potency using the intravenous-BIC (bicuculline) test in mice; 1 out of 10 mice exhibited anticonvulsant activity; format: functional
Mus musculus [11] = assay: Compound was tested for anticonvulsant potency using the intravenous-BIC (bicuculline) test in mice; 7 out of 20 mice exhibited anticonvulsant activity; format: functional
Mus musculus [12] = assay: Anticonvulsant potency using the PTX (picrotoxin) test in mice by peroral administration; format: functional; conditions: po

Compound	ED50 (Mus musculus [1]) [mg/kg]	ED50 (Mus musculus [2]) [mg/kg]	TD50 [3] [mg/kg]	also measured
CNC(=O)[C@@H](CO)NCc1ccc(OCc2ccccc2F)cc1	12.4	19.8	371	–
C[C@@H](NCc1ccc(Cc2ccccc2)cc1)C(N)=O	15.7	22.5	752	–
NC(=O)CNCCc1ccccc1	286	–	–	–
C[C@@H](NCc1ccc(OCc2ccsc2)cc1)C(N)=O	114	–	–	–
CNC(=O)[C@@H](CO)NCc1ccc(OCc2ccccc2C(F)(F)F)cc1	85.6	–	–	–
NC(=O)CCNCCc1ccc(OCc2cccc(Cl)c2)cc1	–	–	–	ED50 (Mus musculus [4]): > 400 mg/kg
CCCCCNCC(N)=O [MILACEMIDE]	701	–	–	–
CNC(=O)[C@H](CC(C)C)NCc1ccc(OCc2ccccc2)cc1	–	–	–	ED50 (Mus musculus [5]): > 100 mg/kg
C[C@H](NCc1ccc(OCc2ccccc2Cl)cc1)C(N)=O	–	–	–	ED50 (Mus musculus [6]): 18.4 mg/kg
Nc1nnc(-c2cccc(Cl)c2Cl)c(N)n1 [LAMOTRIGINE]	10.2	2.2	84	ED50 (Mus musculus [7]): > 40 mg/kg; ED50 (Mus musculus [8]): > 40 mg/kg
C[C@@H](NCc1ccc(SCc2ccccc2)cc1)C(N)=O	24.8	8.6	633	–
CNC(=O)CNCc1ccc(OCc2cccc(Cl)c2)cc1	30.5	48.6	–	–
CNC(=O)[C@@H](NCc1ccc(OCc2ccccc2)cc1)C(C)C	55.4	–	–	–
O=C(CNCc1ccc(OCc2cccc(Cl)c2)cc1)OCc1ccccc1	–	–	–	ED50 (Mus musculus [9]): > 400 mg/kg
CNC(=O)[C@H](NCc1ccc(OCc2ccccc2)cc1)C(C)C	112	–	–	–
C[C@@H](NCc1ccc(NC(=O)c2ccccc2)cc1)C(N)=O	–	–	–	ED50 (Mus musculus [10]): > 400 mg/kg
NC(=O)COCc1ccc(OCc2cccc(Cl)c2)cc1	–	–	–	ED50 (Mus musculus [11]): > 400 mg/kg
C[C@@H](NCc1ccc(OCc2cccs2)cc1)C(N)=O	61.6	–	–	–

Compound	ED50 (Mus musculus [1]) [mg/kg]	ED50 (Mus musculus [2]) [mg/kg]	TD50 [3] [mg/kg]	also measured
C[C@@H](NCc1ccc(OCc2cccc(F)c2)cc1)C(N)=O	26.9	8	626	ED50 (Mus musculus [7]): 21.5 mg/kg; ED50 (Mus musculus [12]): 60.6 mg/kg; ED50 (Mus musculus [8]): 104 mg/kg
CNC(=O)[C@@H](CO)NCc1ccc(OCc2cccc(C(F)(F)F)c2)cc1	19.5	13.1	750	–
CCCCC(C)NCC(N)=O (stereo not drawn)	640	–	–	–
C[C@@H](NCc1ccc(OCc2ccccn2)cc1)C(N)=O	172	–	–	–
C[C@@H](NCc1ccc(CNc2ccccc2)cc1)C(N)=O	119	–	–	–
C[C@@H](NCc1ccc(OCc2ccccc2F)cc1)C(N)=O	25.8	7	549	–
NC(=O)CNc1ccc(OCc2cccc(Cl)c2)cc1	–	–	–	ED50 (Mus musculus [5]): 400 mg/kg
CNC(=O)[C@H](NCc1ccc(OCc2ccccc2)cc1)C(C)O (stereo partly drawn)	–	–	–	ED50 (Mus musculus [6]): 21 mg/kg
C[C@@H](NCc1ccc(COc2ccccc2)cc1)C(N)=O	40.3	10.6	597	–
CC[C@@H](NCc1ccc(OCc2ccccc2)cc1)C(N)=O	55	7.2	277	–
CNC(=O)[C@@H](CO)NCc1ccc(OCc2cccc(F)c2)cc1	25.1	13	915	ED50 (Mus musculus [7]): 35.6 mg/kg; ED50 (Mus musculus [12]): 120 mg/kg; ED50 (Mus musculus [8]): > 250 mg/kg
C[C@@H](NCc1ccc(NCc2ccccc2)cc1)C(N)=O	9.3	11.5	217	ED50 (Mus musculus [7]): 16.3 mg/kg; ED50 (Mus musculus [12]): 37.5 mg/kg; ED50 (Mus musculus [8]): 50.3 mg/kg
CCCC(CCC)C(=O)O [VALPROIC ACID]	414	–	1180	ED50 (Mus musculus [7]): 167 mg/kg; ED50 (Mus musculus [12]): 350 mg/kg; ED50 (Mus musculus [8]): 538 mg/kg
CNC(=O)[C@H](C)NCc1ccc(OCc2ccccc2)cc1	8.4	7	224	–
C[C@@H](NCc1ccc(-c2ccccc2)cc1)C(N)=O	231	–	–	–
CNC(=O)[C@@H](CO)NCc1ccc(OCc2cccc(OC)c2)cc1	109	–	–	–
C[C@@H](NCc1ccc(Oc2ccccc2)cc1)C(N)=O	64	41.5	–	–
C[C@@H](NCc1ccc(OCc2ccc(F)cc2)cc1)C(N)=O	132	16.3	–	–
